Reference: ChEMBL document CHEMBL3112527, “Quinoline-pyrimidine hybrids: synthesis, antiplasmodial activity, SAR, and mode of action studies” (J Med Chem, 2014)
In brackets after ≈: the same amount, converted by molar mass. Activity calls are given as the source filed them. The rule behind the calls is not given here.

Legend:
[1] = system: Human respirovirus 3; test: Antiviral activity against parainfluenza virus 3 infected in African green monkey Vero cells assessed as inhibition of virus-induced cytopathicity; format: functional, organism-based
Summary of the method: (§1)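 Confluent monolayers (HEL, Vero, HeLa or CrFK, as applicable) were inoculated with 100 CCID50 of virus, with 1 CCID50 being the dose that infects 50% of cultures. Infection ran in the presence of varying compound concentrations. Inhibition of virus-induced cytopathicity was scored against infected cultures left untreated.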

[2] = n-octanol-PBS buffer distribution coefficient, log D of the compound at pH 7.4 after 24 hrs by HPLC analysis; format: physicochemical
[3] = system: Respiratory syncytial virus; test: Antiviral activity against Respiratory syncytial virus infected in human HeLa cells assessed as inhibition of virus-induced cytopathicity; format: functional, organism-based; summary of the method: as §1
[4] = Solubility of the compound in octanol at pH 7.4 by HPLC analysis; format: physicochemical
[5] = system: Influenza A virus H3N2; test: Antiviral activity against Influenza A virus H3N2 infected in MDCK cells assessed as inhibition of virus-induced cytopathicity; format: functional, organism-based
Summary of the method: (§2)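 Confluent monolayers in 96-well plates were inoculated with 100 CCID50 of virus in the presence of varying concentrations of compound. Read-out was inhibition of virus-induced cytopathicity, compared with untreated infected cultures. Cytotoxicity was judged microscopically or by MTT viability staining.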

[6] = system: Influenza A virus; test: Antiviral activity against influenza A virus H1N1 infected in MDCK cells assessed as inhibition of virus-induced cytopathicity; format: functional, organism-based; summary of the method: as §2
[7] = system: Vesicular stomatitis virus; test: Antiviral activity against Vesicular stomatitis virus infected in human HeLa cells assessed as inhibition of virus-induced cytopathicity; format: functional, organism-based; summary of the method: as §2
[8] = Cytotoxicity against cat CRFK cells assessed as cell viability by MTS assay; format: cell-based, Felis catus
Summary of the method: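 CRFK cells were exposed to varying sample concentrations. Cell viability was measured with the colorimetric formazan-based MTS assay, and the 50% cytotoxic concentration (CC50) was derived from it.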

[9] = system: Vesicular stomatitis virus; test: Antiviral activity against Vesicular stomatitis virus infected in HEL cells assessed as inhibition of virus-induced cytopathicity; format: functional, organism-based; summary of the method: as §2
[10] = Selectivity index, ratio of CC50 for cat CRFK cells to IC50 for chloroquine-resistant asexual erythrocytic stage of Plasmodium falciparum Dd2; format: functional
Summary of the method: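 Ratio of CRFK CC50 (μM) to Dd2 IC50 […]. CC50 is the 50% cytotoxic concentration in feline kidney CRFK cells, measured as cell viability by colorimetric formazan-based MTS assay. Dd2 IC50 is from the parasite LDH growth-inhibition assay.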

[11] = system: Coxsackievirus B4; test: Antiviral activity against Coxsackievirus B4 infected in human HeLa cells assessed as inhibition of virus-induced cytopathicity; format: functional, organism-based; summary of the method: as §1
[12] = system: Human betaherpesvirus 5; test: Antiviral activity against Cytomegalovirus AD169 infected in HEL cells assessed as inhibition of virus-induced cytopathicity; format: functional, organism-based
[13] = Cytotoxicity against human HeLa cells assessed as alteration of cell morphology by microscopic analysis; format: cell-based; settings: read-out: MIC
Summary of the method: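 Cells (Vero, HEL, MDCK or HeLa) were exposed to a range of sample concentrations. The value reported is the concentration required to cause a microscopically detectable alteration of normal cell morphology.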

[14] = system: Human alphaherpesvirus 1; test: Antiviral activity against thymidine kinase-negative acyclovir-resistant HSV-1 KOS infected in HEL cells assessed as inhibition of virus-induced cytopathicity; format: functional, organism-based; summary of the method: as §2
[15] = system: Human alphaherpesvirus 3; test: Antiviral activity against Varicella-zoster virus infected in HEL cells assessed as inhibition of virus-induced cytopathicity; format: functional, organism-based
[16] = system: Felid alphaherpesvirus 1; test: Antiviral activity against Feline herpesvirus infected in cat CRFK cells assessed as inhibition of virus-induced cytopathicity; format: functional, organism-based; summary of the method: as §1
[17] = system: Coxsackievirus B4; test: Antiviral activity against Coxsackievirus B4 infected in African green monkey Vero cells assessed as inhibition of virus-induced cytopathicity; format: functional, organism-based; summary of the method: as §1
[18] = system: Punta Toro virus; test: Antiviral activity against Punta Toro virus infected in African green monkey Vero cells assessed as inhibition of virus-induced cytopathicity; format: functional, organism-based; summary of the method: as §1
[19] = Aqueous solubility of the compound in PBS buffer at pH 7.4 after 24 hrs by HPLC analysis; format: physicochemical; settings: pH 7.4, 24 h
[20] = system: Human alphaherpesvirus 2; test: Antiviral activity against HSV-2 G infected in HEL cells assessed as inhibition of virus-induced cytopathicity; format: functional, organism-based; settings: strain G; summary of the method: as §1
[21] = system: Human betaherpesvirus 5; test: Antiviral activity against Cytomegalovirus Davis infected in HEL cells assessed as inhibition of virus-induced cytopathicity; format: functional, organism-based
[22] = system: Feline coronavirus; test: Antiviral activity against Feline coronavirus infected in cat CRFK cells assessed as inhibition of virus-induced cytopathicity; format: functional, organism-based; summary of the method: as §1
[23] = system: Plasmodium falciparum; test: Antiplasmodial activity against chloroquine-sensitive asexual erythrocytic stage of Plasmodium falciparum D10 assessed as parasite growth inhibition by lactate dehydrogenase assay; format: functional, organism-based
Summary of the method: (§3)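 Parasite lactate dehydrogenase assay (modified Makler method). Samples held as 20 mg/mL stocks in DMSO, diluted on test day. Full dose-response: starting at 10 μg/mL, 2-fold serial dilution in complete medium over 10 concentrations down to 0.02 μg/mL. Chloroquine, artesunate and MMV390048 served as references. IC50 from nonlinear dose-response curve fitting; mean of three independent experiments.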

[24] = system: Plasmodium falciparum; test: Antiplasmodial activity against chloroquine-resistant asexual erythrocytic stage of Plasmodium falciparum Dd2 assessed as parasite growth inhibition by lactate dehydrogenase assay; format: functional, organism-based; summary of the method: as §3
[25] = system: Mammalian orthoreovirus 1; test: Antiviral activity against Reovirus 1 infected in African green monkey Vero cells assessed as inhibition of virus-induced cytopathicity; format: functional, organism-based; summary of the method: as §1
[26] = system: Human alphaherpesvirus 1; test: Antiviral activity against HSV-1 KOS infected in HEL cells assessed as inhibition of virus-induced cytopathicity; format: functional, organism-based; summary of the method: as §1
[27] = system: Sindbis virus; test: Antiviral activity against Sindbis virus infected in African green monkey Vero cells assessed as inhibition of virus-induced cytopathicity; format: functional, organism-based
[28] = system: Vaccinia virus; test: Antiviral activity against Vaccinia virus infected in HEL cells assessed as inhibition of virus-induced cytopathicity; format: functional, organism-based; settings: Orthopoxvirus vaccinia; summary of the method: as §2

Structure (SMILES) | inhibition [1] | logD at 24 h [2] | inhibition [3] | solubility [4] [µM] | inhibition [5] | inhibition [6] | inhibition [7] | CC50 [8] [µM] | inhibition [9] | Ratio CC50/IC50 [10] | inhibition [11] | inhibition [12] | MCC [13] [µM] | inhibition [14] | inhibition [15] | inhibition [16] | inhibition [17] | inhibition [18] | solubility [19] [µM] | inhibition [20] | other results
Clc1ccc2c(NCCCNc3ccnc(N4CCOCC4)n3)ccnc2c1 | inactive | 0.363 | inactive | 1.27 (≈ 0.507 µg/mL) | inactive | inactive | inactive | > 100 | inactive | >247 | inactive | inactive | 100 | inactive | inactive | inactive | inactive | inactive | 0.55 (≈ 0.219 µg/mL) | inactive | inhibition [21]: inactive; inhibition [22]: inactive; IC50 [23]: 0.07 µM; IC50 [24]: 0.404 µM; inhibition [25]: inactive; inhibition [26]: inactive; inhibition [27]: inactive; inhibition [28]: inactive
Clc1ccc2c(NCCCCCCCCNc3ccnc(Cl)n3)ccnc2c1 | inactive | 1.48 | inactive | 2.41 (≈ 1.01 µg/mL) | inactive | inactive | inactive | 8 | inactive | 9 | inactive | inactive | 4 | inactive | inactive | inactive | inactive | inactive | 0.08 (≈ 0.0335 µg/mL) | inactive | inhibition [21]: inactive; inhibition [22]: inactive; IC50 [23]: 0.912 µM; IC50 [24]: 0.883 µM; inhibition [25]: inactive; inhibition [26]: inactive; inhibition [27]: inactive; inhibition [28]: inactive
Clc1ccc2c(NCCCCNc3nccc(Cl)n3)ccnc2c1 | inactive | 0.742 | inactive | 3.86 (≈ 1.4 µg/mL) | inactive | inactive | inactive | > 100 | inactive | >518 | inactive | inactive | 100 | inactive | inactive | inactive | inactive | inactive | 0.7 (≈ 0.254 µg/mL) | inactive | inhibition [21]: inactive; inhibition [22]: inactive; IC50 [23]: 0.179 µM; IC50 [24]: 0.193 µM; inhibition [25]: inactive; inhibition [26]: inactive; inhibition [27]: inactive; inhibition [28]: inactive
Clc1ccc2c(NCCNc3nccc(Cl)n3)ccnc2c1 | inactive | 0.501 | inactive | 2.85 (≈ 0.952 µg/mL) | inactive | inactive | inactive | > 100 | inactive | >12.53 | inactive | inactive | > 100 | inactive | inactive | inactive | inactive | inactive | 0.9 (≈ 0.301 µg/mL) | inactive | inhibition [21]: inactive; inhibition [22]: inactive; IC50 [23]: 2.51 µM; IC50 [24]: 7.68 µM; inhibition [25]: inactive; inhibition [26]: inactive; inhibition [27]: inactive; inhibition [28]: inactive
Clc1ccc2c(NCCCNc3nccc(N4CCNCC4)n3)ccnc2c1 | inactive | 0.102 | inactive | 0.75 (≈ 0.298 µg/mL) | inactive | inactive | inactive | 74 | inactive | 36 | inactive | inactive | 100 | inactive | inactive | inactive | inactive | inactive | 0.6 (≈ 0.239 µg/mL) | inactive | inhibition [21]: inactive; inhibition [22]: inactive; IC50 [23]: 0.113 µM; IC50 [24]: 2 µM; inhibition [25]: inactive; inhibition [26]: inactive; inhibition [27]: inactive; inhibition [28]: inactive
Clc1ccc2c(NCCCNc3ccnc(N4CCCCC4)n3)ccnc2c1 | inactive | 0.801 | inactive | 2.02 (≈ 0.802 µg/mL) | inactive | inactive | inactive | 55 | inactive | 334 | inactive | inactive | 20 | inactive | inactive | inactive | inactive | inactive | 0.32 (≈ 0.127 µg/mL) | inactive | inhibition [21]: inactive; inhibition [22]: inactive; IC50 [23]: 0.0655 µM; IC50 [24]: 0.166 µM; inhibition [25]: inactive; inhibition [26]: inactive; inhibition [27]: inactive; inhibition [28]: inactive
Clc1ccc2c(NCCCOc3nccc(Cl)n3)ccnc2c1 | inactive | 1.04 | inactive | 2.19 (≈ 0.765 µg/mL) | inactive | inactive | inactive | > 100 | inactive | >490 | inactive | inactive | > 100 | inactive | inactive | inactive | inactive | inactive | 0.2 (≈ 0.0698 µg/mL) | inactive | inhibition [21]: inactive; inhibition [22]: inactive; IC50 [23]: 0.304 µM; IC50 [24]: 0.204 µM; inhibition [25]: inactive; inhibition [26]: inactive; inhibition [27]: inactive; inhibition [28]: inactive
